Shown are actives, neighbours in structure and some others; about 2.9% of the full set was active somewhere.
Wee1 degr inh = Wee1 degradation inhibitors, primary screen, cell-based, HeLa, Wee1K328M-luciferase, luminescence. Wee1-like protein kinase (Homo sapiens), P30291. HeLa Luc-Wee1K328M stability; 100% = proteasome inhibitor MG132 effect. reporter increase, % at 5 µM. actives 1.2% (n = 220,000);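 active means activation above the mean of all tested compounds plus 3 SD, set per screening run, cut at about 8.8% in these data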;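 further: cells exposed to compound for 20 h before luminescence read; 0% = DMSO alone and 100% = MG132 at 30 µM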
AI-2 QS modul = Vibrio harveyi AI-2 quorum sensing modulators, primary screen, JMH597 strain, luminescence/OD600 ratio; Vibrio harveyi JMH597 AI-2 luminescence/OD600 ratio, 9 h; stronger effect = lower value; strain lacks LuxN and CqsS sensors; 0 = neutral-control median; actives 0.4% (n = 300,000); activity change, % at 7.5 µM; in the data active means activity change below about -75%, passing the limit was not always enough; inconclusive means no clear call, values can overlap the other calls;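 further: luminescence divided by OD600 gain over 9 h not by final OD600 alone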
Runt-SMMHC FRET = inhibitors of RUNX1 Runt–CBFb-SMMHC binding, primary screen, biochemical, FRET, Cerulean-Runt, Venus-CBFb-SMMHC, uHTS | Runt-related transcription factor 1 (Homo sapiens) + Core-binding factor subunit beta … | Cerulean-Runt/Venus-CBFb-SMMHC FRET ratio 530/480, 1 h | inhibition, % at 20 µM | actives 0.74% (n = 220,000) | AID 1434, 2008;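 active means mean inhibition across duplicate retests at 20 µM reaching about 50%, limit read from the data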;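 further: 0% = DMSO wells and 100% = wells with excess untagged CBFb-SMMHC; inhibitors lower the FRET ratio by blocking Runt binding to CBFb-SMMHC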
RanGTP-Impb inh = inhibitors of RanGTP-importin-beta interaction, primary screen, biochemical, FRET, CFP-Ran, YFP-importin-beta, homogeneous; Ran GTPase (GTP-bound) - importin-beta complex; cell-free CFP-Ran/YFP-importin-beta FRET ratio; inhibition, % (concentration not given with the values); actives 1.1% (n = 300,000);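 active means more than half of the replicate wells show a fall in the fluorescence ratio signal beyond about 16%, limit read from the data, passing the limit was not always enough; inconclusive means exactly half of the replicate wells pass the set limit; inactive means fewer than half of replicates pass the limit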;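 further: 0% = DMSO wells and 100% = Ran loaded with GDP instead of GTP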
Runt-CBFb FRET = inhibitors of RUNX1 Runt–CBFb binding, primary screen, biochemical, FRET, Cerulean-Runt, Venus-CBFb, uHTS | AID 1496, 2009 | actives 0.46% (n = 220,000) | Cerulean-Runt/Venus-CBFb FRET ratio 530/480, 1 h | Runt-related transcription factor 1 (Homo sapiens) + Core-binding factor subunit beta … | inhibition, % at 20 µM;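 active means inhibition over about 50% at 20 µM in the single-dose screen, limit read from the data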;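 further: 0% = DMSO wells and 100% = excess unlabeled CBFb competitor control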
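System: Cerulean-labeled Runt domain protein | Quantity: 100 nM of each labeled protein | Schedule: 1 h compound exposure, room temperature | Detection: Fluorescence energy transfer, 422 nm excitation, 530/480 nm emission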
proKLK7 act = proKLK7 zymogen activators, primary screen, biochemical, fluorescence intensity; activation, % at 7 µM; actives 0.9% (n = 370,000); AID 652039, 2013; Kallikrein-7 (Homo sapiens), P49862; purified proKLK7, EDANS-DABCYL substrate fluorescence; 100% is mature enzyme control, 0% vehicle;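 active means activation above the mean of all tested compounds plus 3 SD, computed per campaign excluding outliers beyond control limits, cut at about 13% in these data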
Target sequence (P49862 whole entry, looked up): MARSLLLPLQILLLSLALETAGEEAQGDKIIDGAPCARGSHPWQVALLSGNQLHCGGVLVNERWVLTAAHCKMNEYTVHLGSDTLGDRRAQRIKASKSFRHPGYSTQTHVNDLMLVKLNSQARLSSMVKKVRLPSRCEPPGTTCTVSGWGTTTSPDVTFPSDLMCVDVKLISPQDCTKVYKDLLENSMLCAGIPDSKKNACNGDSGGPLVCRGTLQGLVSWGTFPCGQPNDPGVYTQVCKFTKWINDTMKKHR
proKLK7 act conf = proKLK7 zymogen activators, confirmation, biochemical, fluorescence intensity, triplicate | shares compounds with proKLK7 act | purified proKLK7, EDANS-DABCYL substrate fluorescence; scaled: vehicle 0, mature enzyme 100 | activation, % at 7 µM | actives 68% (n = 3,200);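 active means activation, as change over the incubation, above the mean of all tested compounds plus 3 SD, cut at about 13% in these data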
EDANS-DABCYL int = EDANS-DABCYL substrate optical interference, artefact control for kallikrein-7 zymogen activator project, biochemical, fluorescence intensity, high throughput; no enzyme, 4 h; solvent 0%, active enzyme control 100%; activation, % at 7 µM; shares compounds with proKLK7 act; actives 80% (n = 3,200); AID 686952, 2013;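 active means activation above the all-compound mean plus 3 SD, ignoring values outside control-based bounds, cut at about 4.8% in these data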;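 further: value is the 4 h activation minus the activation read at time zero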
An asterisk follows results filed as active; ? = inconclusive; / = no result given.

SMILES | Wee1 degr inh | AI-2 QS modul | Runt-SMMHC FRET | RanGTP-Impb inh | Runt-CBFb FRET | proKLK7 act | proKLK7 act conf | EDANS-DABCYL int
CC1(C)S[C@@H]2[C@H](NC(=O)[C@H](N)c3ccccc3)C(=O)N2[C@H]1C(=O)OC1OC(=O)c2ccccc21 (some centres not stated) | / | / | / | / | / | 16* | 6 | 4.6*
CCN1CCN(c2cc(C)c3cc(NC(=S)N4CCN(c5ccccc5F)CC4)ccc3n2)CC1 | -1 | 8 | 3 | ? | 3 | 14* | 1 | 2
O=C(NN1C(=O)C2C3c4ccccc4C(c4ccccc43)C2C1=O)C1CC1 (configuration not stated) | 0 | 11 | 0 | 1 | 1 | -1 | / | /
C=CCN(CC=C)c1nc2ccccc2nc1C(C#N)C(=O)OC(C)C (configuration not stated) | 0 | 69 | 115* | 29* | 16 | 19* | 22* | 22*
Cc1c(N)ccc(-n2nc3ccccc3n2)c1C | / | 17 | / | -1 | / | 0 | / | /
CC(=O)OCCn1c2nc(=O)[nH]c(=O)c-2nc2cc(C)c(C)cc21 | -1 | -29 | 14 | -213 | -172 | 31* | 62* | 71*
Cc1ccc(S(=O)(=O)Nc2nc(C)c(C(=O)NNS(=O)(=O)c3cc(C)ccc3C)s2)cc1 | / | 25 | / | 5 | / | 1 | / | /
Nc1ccc2c(C(F)(F)F)cc(=O)oc2c1 | -2 | -2 | 61* | 57* | 18 | 36* | 88* | 86*
O=C(CSc1n[nH]c(=O)n1C1CC1)Nc1ccc(F)c(Cl)c1 | / | / | / | / | / | 0 | / | /
Cc1cccn2c(=O)c3cc(C(=O)NCCN4CCOCC4)c(=N)n(CCc4ccccc4)c3nc12 | 0 | 20 | 41 | 185* | 11 | 35* | -7 | -6
COCCCNC(=O)C1CCN(C(=O)c2oc3cc4sc(N(C)C)nc4cc3c2C)CC1 | / | 19 | / | 7 | / | 21* | -5 | -4
CN(C)S(=O)(=O)c1cccc(NC(=O)COc2ccc(C(=O)c3ccccc3)cc2)c1 | / | 17 | / | 0 | / | 0 | / | /
O=C1N/C(=C/c2ccc(N3CCOCC3)o2)C(=O)N1c1ccccc1 | 4 | / | 20 | / | 34 | 20* | 10 | 10*
CCCc1cc(=O)oc2c(CN3CCN(C)CC3)c(O)ccc12 | / | 4 | / | 7 | / | 46* | 66* | 75*
CCCCSCCCNC(=O)Nc1ccc(CC)cc1 | 5 | 15 | 1 | 0 | -2 | 0 | / | /
OC(c1ccccc1)(c1ccccc1)C1CCN(CCCOc2ccc(C(F)(F)F)cc2)CC1 | / | / | / | / | / | 1 | / | /
CCOc1ccc(C(=O)NCC(=O)OCC(=O)Nc2ccc(C)c(S(=O)(=O)N(C)C)c2)cc1 | -3 | 13 | 2 | 2 | -1 | 0 | / | /
S=C1Nc2ccccc2CS1 | / | / | / | / | / | 0 | / | /
COc1cccc(NC(=O)CCNC(=O)N2CC(=O)Nc3ccccc32)c1 | / | -19 | / | 7 | / | 1 | / | /
CC(=O)Nc1ccc(C=NNC(=O)C2CC2)cc1 | / | / | / | / | / | 0 | / | /
COC(=O)C1CN(Cc2ccc(OC)cc2)CCS(=O)(=O)N1Cc1cn(CCOC(C)=O)nn1 (configuration not stated) | / | / | / | / | / | 0 | / | /
COC(=O)Cc1c(C)c2ccc(OC(=O)c3ccco3)cc2oc1=O | -3 | 17 | 32 | 1 | 17 | 439* | 736* | 741*
COc1ccc(CC(=O)Nc2nc(OCC(F)(F)F)cnc2-c2ccc(Cl)cc2Cl)cc1 | / | / | / | / | / | 0 | / | /
Cc1c(C)c2c(OCC(=O)O)cc3c(c2oc1=O)CCC(C)(C)O3 | / | 19 | / | -3 | / | 33* | 61* | 73*
CC[C@H](C)/C=C(C)/C=C/C1=CC2=CC(=O)[C@]3(C)OC(=O)[C@@H](C(C)=O)[C@@H]3C2=CO1 | -2 | 20 | 85* | 55* | 8 | 19* | 11 | 8.1*
SMILES | Wee1 degr inh | AI-2 QS modul | Runt-SMMHC FRET | RanGTP-Impb inh | Runt-CBFb FRET | proKLK7 act | proKLK7 act conf | EDANS-DABCYL int
COc1ccc(-c2cc(C(=O)NN=Cc3ccc(-c4ccccc4)cc3)[nH]n2)cc1 | / | / | / | / | / | 1 | / | /
COc1cccc(CNC(=O)[C@H]2CCCN2C(=O)[C@H]2CCCN2C(=O)c2ccccc2)c1 | / | / | / | / | / | 0 | / | /
CC(=O)Nc1ccc(S(=O)(=O)N2CCN(C(=O)c3cccnc3)CC2)cc1 | -3 | 9 | -3 | 2 | 3 | 0 | / | /
CS(=O)(=O)NN1C(=O)c2ccccc2NC12CCCC2 | -2 | 8 | 13 | 1 | 6 | 72* | 38* | 51*
O=C1COc2ccc(C(=O)COC(=O)c3cnc(Cl)c(Cl)c3)cc2N1 | 3 | -23 | -3 | 0 | 0 | 0 | / | /
Oc1ccc2c(c1)OCC1(O)Cc3cc(O)c(O)cc3C21 (configuration not stated) | / | / | / | / | / | 16* | 58* | 57*
CCCCN(C)CCNC(=O)C1CCN(S(=O)(=O)c2cccc3nsnc23)CC1 | / | 14 | / | 2 | / | 0 | / | /

Source: PubChem BioAssay (several laboratories)
